High-throughput results as filed in PubChem BioAssay.
A selection: hits, their analogues and other compounds. The true share with any hit is near 1.9%.
CHRM5 agonist = human M5 muscarinic receptor agonists, primary screen, CHO-K1 cells, Fluo-8 calcium fluorescence | 360,000 tested, 0.19% active | AID 624037, 2012 | activation, % at 3 µM | CHO-K1 hM5 cells; 0% DMSO wells, 100% maximal acetylcholine response;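 active means activation above the run's mean over test compounds plus 3 SD, cut at about 23% in these data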;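 further: signal is peak over basal fluorescence ratio across the kinetic read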
CHRM4 PAM = human M4 muscarinic receptor positive allosteric modulators, primary screen, CHO-K1 cells, Fluo-8 calcium fluorescence | Muscarinic acetylcholine receptor M4 (Homo sapiens), P08173 | CHO-K1 hM4/Gqi5, ACh EC20; 0% = ACh EC20, 100% = maximal ACh | activation, % at 3 µM | 360,000 tested, 0.4% active;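 active means activation above its plate's cutoff, the mean activation of sample wells plus 3 SD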
Target sequence (P08173 whole entry, looked up): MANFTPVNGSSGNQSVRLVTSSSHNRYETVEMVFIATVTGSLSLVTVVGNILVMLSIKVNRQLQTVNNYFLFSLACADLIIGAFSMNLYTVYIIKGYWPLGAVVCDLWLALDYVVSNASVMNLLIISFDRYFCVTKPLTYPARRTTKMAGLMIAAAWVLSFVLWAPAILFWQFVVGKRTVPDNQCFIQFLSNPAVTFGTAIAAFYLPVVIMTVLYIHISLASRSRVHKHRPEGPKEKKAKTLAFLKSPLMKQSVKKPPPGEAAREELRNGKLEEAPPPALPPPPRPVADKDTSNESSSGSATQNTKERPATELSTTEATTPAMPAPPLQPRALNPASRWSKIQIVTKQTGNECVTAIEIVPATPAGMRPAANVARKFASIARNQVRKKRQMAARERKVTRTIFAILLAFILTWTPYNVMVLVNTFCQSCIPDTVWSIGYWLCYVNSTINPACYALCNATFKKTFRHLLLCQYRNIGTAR
CHRM4 antagonist = human M4 muscarinic receptor antagonists, primary screen, CHO cells, Fluo-8 calcium fluorescence; Muscarinic acetylcholine receptor M4 (Homo sapiens), P08173; CHO-hM4 cells, ACh EC80; inhibition, % at 3 µM; 360,000 tested, 0.73% active;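 active means inhibition above its plate's cutoff, the mean inhibition of sample wells plus 3 SD, cut at about 27% in these data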;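 further: 0% = acetylcholine EC80 with DMSO and 100% = DMSO without agonist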
CHRM5 antagonist = human M5 muscarinic receptor antagonists, primary screen, CHO cells, Fluo-8 calcium fluorescence; Muscarinic acetylcholine receptor M5 (Homo sapiens), P08912; CHO-hM5 cells, ACh EC80; inhibition, % at 3 µM; 360,000 tested, 0.59% active; AID 624040, 2012;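 active means inhibition above a per-plate cutoff, the mean of that plate's test compounds plus 3 SD, cut at about 27% in these data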;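 further: 0% = acetylcholine EC80 with DMSO and 100% = DMSO without agonist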
CHRM5 PAM = human M5 muscarinic receptor positive allosteric modulators, primary screen, CHO-K1 cells, Fluo-8 calcium fluorescence | Muscarinic acetylcholine receptor M5 (Homo sapiens), P08912 | CHO-K1 hM5, ACh EC20 PAM; 0% = ACh EC20, 100% = ACh EC100 | activation, % at 3 µM | 360,000 tested, 0.3% active;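 active means activation above the run cutoff, the mean activation of all test compounds plus 3 SD, cut at about 18% in these data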
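Replicates: One well per compound, no replicates | System: Human M5 receptor in CHO-K1 cells | Benchmarks: Low control EC20 acetylcholine (0%), high control EC100 acetylcholine (100%) | Probe or stimulus: Acetylcholine, EC20 level | Times: Fluo-8 loading 80 min at 37 °C plus 30 min room temperature | Signal: Intracellular calcium via Fluo-8 fluorescence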
CHRM4 agonist = human M4 muscarinic receptor agonists, primary screen, CHO-K1 cells, Fluo-8 calcium fluorescence | Muscarinic acetylcholine receptor M4 (Homo sapiens), P08173 | CHO-K1 hM4/Gqi5; vehicle 0%, full acetylcholine response 100% | activation, % at 3 µM | 360,000 tested, 0.14% active | AID 624127, 2012;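 active means activation above the run mean over all test wells plus 3 SD, cut at about 32% in these data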;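 further: peak over basal fluorescence ratio per well then scaled between controls; 0% = DMSO wells and 100% = acetylcholine at EC100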
Starred values were filed as active, the others as inactive; + = active, no number.

SMILES | CHRM5 agonist | CHRM4 PAM | CHRM4 antagonist | CHRM5 antagonist | CHRM5 PAM | CHRM4 agonist
O=C(c1n[nH]c2ccccc12)N1CCN(c2ccc(F)cc2)CC1 | 3.8 | 0.5 | -8.7 | 7.3 | 2.1 | 3.9
CC(C)CC(=O)Nc1cccc(C(=O)Nc2ccccc2C(=O)O)c1 | -0.3 | 30.5* | -22.4 | -4.6 | 7.2 | -1.8
COC(=O)c1c(NC(C)=O)sc(C)c1C | -5.8 | -2.3 | 0.8 | -5.2 | 8.8 | 0.1
CCOC(=O)Nc1ccc2c(c1)N(C(=O)OC)c1ccccc1CC2 | -2.7 | 9.8 | -6.1 | 1.4 | -0.4 | -0.1
O=C1[C@@H](c2ccccc2)CC[C@@H]2C=CC[C@H]3CCN1[C@@H]32 | -0.3 | 10.3 | -1.9 | -2.5 | 5.5 | 1.5
Cc1ccc(CNC(=O)CCc2nc3ccccc3c(=O)[nH]2)cc1 | -4.9 | -3.0 | 2.1 | -9.7 | 35.8* | 0.5
COc1ccc(N2CCN(CC(=O)NC(C)c3ccccc3)CC2)cc1 (stereo unspecified) | -0.8 | 1.6 | -3.2 | 4.3 | 8.4 | 0.3
Cc1cc(=O)c(C(=O)Nc2cccc(N3CCCC3=O)c2)nn1-c1ccccc1F | 1.7 | -0.1 | 4.6 | 9.7 | -0.8 | 1.9
CCOC(=O)[C@]12CCCC=C1N(Cc1ccco1)C(=O)[C@H](CC(=O)N1CCN(C(=O)c3ccco3)CC1)C2 | 5.6 | 23.7* | -2.7 | -3.5 | 4.9 | -2.2
Cc1ccc(-n2c(Cl)c(Cl)nc(Cl)c2=O)cc1 | -3.9 | -6.1 | 36.8* | 1.9 | 2.0 | -2.7
COc1cc2sc(-c3ccccc3OC)c(-c3ccc(OCCN4CCCCC4)cc3)c2cc1OC | 2.0 | -1.5 | 24.7 | 13.7 | -7.6 | 11.7
FC(F)(F)c1cccc(NC(=S)NCC2COc3ccccc3O2)c1 (stereo unspecified) | 5.5 | -13.1 | 7.8 | 32.4* | -19.2 | 10.8
CC(=NNc1nc2ccccc2s1)c1ccncn1 | 13.7 | -2.4 | 58.2* | 15.4 | -0.5 | 23.0
COC(=O)[C@@]12C[C@@H](CC(=O)NCC3CCCCC3)C(=O)N(Cc3ccc4c(c3)OCO4)C1=CCC(C)(C)C2 | -1.6 | -2.2 | 9.9 | 9.0 | 0.2 | 2.8
COc1ccc(C2=NOC(C(=O)NCc3ccc(F)cc3)C2)cc1 (stereo unspecified) | 0.7 | 0.5 | 9.7 | 0.0 | -3.7 | -0.1
N#CC(C#N)=C1C=C2C=C(N3CCCCCC3)CCC2CC1 (stereo unspecified) | + | -23.0 | 96.0* | 103.1* | -20.9 | 745.9*
CCOC(=O)C1CCN(CC(=O)Nc2cc(S(=O)(=O)N3CCOCC3)ccc2C)CC1 | 1.9 | 5.0 | -10.5 | -6.4 | 19.4* | 2.2
O=[N+]([O-])c1cccc(-c2cc3cccc[n+]3cc2-c2cccc([N+](=O)[O-])c2)c1 | -3.1 | 1.7 | -0.1 | 7.5 | -2.7 | 0.1
NC(Cc1ccc(Cl)cc1)c1csc(NC(=O)NCC2CCCCC2)n1 (stereo unspecified) | 8.2 | 1.9 | 25.9 | 13.9 | 0.9 | 29.8
CCc1c(C)nc(SCC(N)=O)c(C#N)c1C | 0.5 | -0.2 | -0.8 | 5.1 | -1.2 | 0.9
O=C(CN1CCOCC1)NNC(=S)Nc1ccccc1 | 9.2 | 12.1 | 3.2 | -2.0 | 29.4* | 1.8
O=C1NC(=S)N/C1=C/c1cccc2ccccc12 | -3.7 | 5.4 | -15.6 | 13.8 | -6.6 | -0.2
COC(=O)c1ccc2c(c1)C(C)(C)C(/C=C/c1ccccc1O)=[N+]2C | 23.5* | -10.3 | 2.3 | 3.8 | 9.3 | 6.9
N#CC(C#N)=C1C=C2C=C(N3CCOCC3)CCC2CC1 (stereo unspecified) | 36.8* | -24.5 | 29.0* | 23.5 | -15.8 | 51.6*
O=C(CCc1nnc2n(Cc3ccc(F)cc3)c(=O)c3ccccc3n12)NCCCN1CCOCC1 | -2.3 | -1.4 | 8.2 | 7.5 | -4.3 | 13.0
SMILES | CHRM5 agonist | CHRM4 PAM | CHRM4 antagonist | CHRM5 antagonist | CHRM5 PAM | CHRM4 agonist
O=C(O)CCN1C(=O)C2CCCCC2C1=O (stereo unspecified) | 0.4 | 19.1* | -15.6 | 2.7 | -1.9 | 1.3
O=C1N/C(=N\S(=O)(=O)Cc2ccccc2)S/C1=C/c1cc([N+](=O)[O-])ccc1O | 89.3* | -41.1 | 18.7 | 40.3* | -38.2 | 49.9*
Cc1cccc2cc(-c3ccccc3)c(-c3ccccc3)c[n+]12 | -5.9 | -34.4 | 37.7* | 11.6 | -14.3 | 0.5
COc1cc(CNc2ncnc3c2ncn3[C@H]2CN(Cc3cc(OC)c(OC)c(OC)c3)C[C@@H](CO)O2)cc(OC)c1OC | -1.4 | 22.2* | -21.4 | -11.9 | 1.5 | -0.4
CCOc1ccc(C2C(C#N)=C(N)SC(N)=C2C#N)cc1OCC | 5.1 | 0.6 | 5.3 | 4.3 | -2.9 | 5.6
Cc1cc(C(F)(F)F)c2c(N)c(C(=O)NC3CC3)sc2n1 | -6.1 | 8.1 | -20.3 | 3.4 | -4.5 | 1.2
CCCOC(=O)C1=C(C)OC23OC(N)=C(C#N)C12C(=O)c1ccccc13 (stereo unspecified) | -2.2 | -16.4 | 34.5* | 6.8 | -12.2 | 0.2
CC(=O)Nc1cccc(/C(C)=N/Nc2ccc(S(=O)(=O)Nc3ccccc3C(=O)O)cc2[N+](=O)[O-])c1 | 1.9 | 20.3* | -12.8 | 8.6 | -3.2 | -1.6
COc1ccc(Oc2ncnc3sccc23)cc1 | -1.6 | 10.9 | -11.5 | -7.5 | 18.3* | 2.0
Cc1cccc(-c2cnc3cccnn23)c1 | -1.9 | 2.2 | -6.3 | -9.6 | 7.1 | 0.1
CC(C)C(=O)Nc1ccc(N2CCCC2)cc1 | -2.2 | -13.1 | 29.6* | 1.1 | 0.8 | 0.0
O=C(N/N=C/c1cccc2ccccc12)C(=O)N1CCCC1 | 0.9 | -7.5 | -12.5 | -0.3 | 18.2* | -1.8
CCN(C(=O)COC(=O)CN(C)S(=O)(=O)c1ccc(NC(C)=O)cc1)C1CCS(=O)(=O)C1 (stereo unspecified) | -2.4 | 1.2 | 2.1 | 7.0 | 1.7 | 0.6
O=C(CCN1C(=O)S/C(=C\c2ccc(F)cc2)C1=O)Nc1ccc(O)cc1C(=O)O | -3.4 | 3.6 | 1.8 | 10.0 | -0.4 | -0.7
CCCC(=O)N(C1CC(C)C(C#N)(C#N)C1(C#N)C#N)N(C)C (stereo unspecified) | 0.4 | -20.7 | 47.2* | 13.2 | -2.3 | 1.6
